Source: ChEMBL document CHEMBL1129286, “In vitro and in vivo studies of benzisoquinoline ligands for the brain synaptic vesicle monoamine transporter” (J Med Chem, 1996)

Tests used:
Mus musculus [1] = test: Competition of compound for the in vivo localization of [11C] Methoxytetrabenazine in mouse Hyphalamus; %ID/g (%injected dose/g); assay type: functional, organism-based
Method in brief: (§1)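 CD-1 mice anesthetized with diethyl ether, given by tail vein a mixture of [11C]methoxytetrabenazine (100-300 µCi) plus 10 mg/kg test compound in 10% ethanol in saline, then allowed to recover. Controls received radiotracer in saline with no competitor. Killed under ether at 15 min, regional brain radioactivity read as %ID/g; mean ± SD, unpaired Student's t-test versus controls.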

[2] = target: Synaptic vesicular amine transporter (Rattus norvegicus, UniProt Q01827); test: In vitro inhibition of [3H]- Methoxytetrabenazine binding to rat brain vesicular monoamine transporter 2 (VMAT2)
Synaptic vesicular amine transporter, sequence (Q01827 whole entry): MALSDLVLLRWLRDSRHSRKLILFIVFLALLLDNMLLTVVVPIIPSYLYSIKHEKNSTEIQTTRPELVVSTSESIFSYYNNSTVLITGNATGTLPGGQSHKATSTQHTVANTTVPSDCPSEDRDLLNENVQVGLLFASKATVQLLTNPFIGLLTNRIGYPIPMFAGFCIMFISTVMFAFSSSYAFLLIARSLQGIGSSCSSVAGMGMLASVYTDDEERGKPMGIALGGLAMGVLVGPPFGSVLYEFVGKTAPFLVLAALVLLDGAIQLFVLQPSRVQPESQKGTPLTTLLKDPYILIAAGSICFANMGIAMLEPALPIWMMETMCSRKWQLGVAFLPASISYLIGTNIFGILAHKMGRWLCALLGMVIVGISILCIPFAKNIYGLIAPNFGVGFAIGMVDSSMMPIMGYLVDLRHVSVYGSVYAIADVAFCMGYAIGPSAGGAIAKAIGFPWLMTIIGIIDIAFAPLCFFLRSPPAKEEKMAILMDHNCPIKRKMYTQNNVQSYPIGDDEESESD
Method in brief: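 Autoradiographic competition on rat brain coronal sections (20, caudate-putamen level) on slides. Sections prewashed at 25 °C in sucrose buffer (300 mM sucrose, 50 mM Tris, 1 mM EDTA, pH 8.0), then incubated 3 h with 10 nM [3H]methoxytetrabenazine and test drug from 1 nM. Washed 3 × 3 min, dipped in 4 °C water, air-dried, film-exposed 2 weeks.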

Mus musculus [3] = test: Competition of compound for the in vivo localization of [11C] Methoxytetrabenazine in mouse Striatum; %ID/g (%injected dose/g); assay type: functional, organism-based; method in brief: as §1

## COc1cc2c(cc1OC)[C@H]1C[C@](C)(O)[C@H](CC(C)C)CN1CC2
Mus musculus [1]
  ID/g: 1.79%
[2]
  Ki: 12 nM
Mus musculus [3]
  ID/g: 2.35%

## COc1cc2c(cc1OC)[C@H]1C[C@@](C)(O)[C@H](CC(C)C)CN1CC2
Mus musculus [1]
  ID/g: 1.96%
[2]
  Ki: 2.6 nM
Mus musculus [3]
  ID/g: 2.09%

## COc1cc2c(cc1OC)[C@H]1C[C@@](O)(CC(C)C)[C@H](CC(C)C)CN1CC2
Mus musculus [1]
  ID/g: 2.93%
[2]
  Ki: 33 nM
Mus musculus [3]
  ID/g: 5.33%

## COc1cc2c(cc1OC)[C@H]1C[C@@](O)(C(C)C)[C@H](CC(C)C)CN1CC2
Mus musculus [1]
  ID/g: 3.06%
[2]
  Ki: 136 nM
Mus musculus [3]
  ID/g: 6.21%

## CCC[C@]1(O)C[C@@H]2c3cc(OC)c(OC)cc3CCN2C[C@H]1CC(C)C
Mus musculus [1]
  ID/g: 1.96%
[2]
  Ki: 84 nM
Mus musculus [3]
  ID/g: 4.26%

## COc1cc2c(cc1OC)[C@H]1CC(=O)[C@H](CC(C)C)CN1CC2
Mus musculus [1]
  ID/g: 1.71%
Mus musculus [3]
  ID/g: 2.26%

## CC[C@]1(O)C[C@@H]2c3cc(OC)c(OC)cc3CCN2C[C@H]1CC(C)C
Mus musculus [1]
  ID/g: 2%
[2]
  Ki: 42 nM
Mus musculus [3]
  ID/g: 3.24%
